{"source": "PubChem BioAssay AID2520", "about": "(Sanford-Burnham Center for Chemical Genomics, 2010)", "note": "Hit rate of the full screen: of about 330,000 compounds, about 350 (0.11%) were called active. The list comes from a sample in which actives are over-represented; it also holds similar structures and randomly drawn compounds. A number with no mark means an inactive call.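 Rule for the calls: active = activation more than six SD over the plate average, tested at 20 µM; inactive = the rest.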"}
{"target": "Apelin receptor (Homo sapiens) (UniProt P35414)", "sequence (P35414 whole entry, looked up)": "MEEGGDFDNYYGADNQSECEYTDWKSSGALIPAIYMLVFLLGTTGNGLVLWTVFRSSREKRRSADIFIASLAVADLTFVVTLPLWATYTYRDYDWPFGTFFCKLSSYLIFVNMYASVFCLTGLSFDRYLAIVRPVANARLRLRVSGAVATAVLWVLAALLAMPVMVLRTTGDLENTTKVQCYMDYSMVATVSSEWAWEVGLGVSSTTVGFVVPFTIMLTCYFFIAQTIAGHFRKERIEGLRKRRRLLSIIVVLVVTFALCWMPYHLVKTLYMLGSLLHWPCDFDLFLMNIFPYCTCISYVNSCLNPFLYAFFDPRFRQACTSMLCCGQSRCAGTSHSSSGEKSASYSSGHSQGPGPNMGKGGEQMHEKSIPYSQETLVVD", "assay": "APJ activation via beta-arrestin recruitment – CHO-K1 cells, PathHunter beta-arrestin, luminescence, primary screen (AID 2520)", "settings": "at 20 µM, stronger effect = higher value, 0% DMSO wells, 100% apelin", "how_it_was_run": "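Assay system: engineered CHO-K1 APJ arrestin reporter cells; Amount: 1000 CHO-K1 reporter cells seeded per well; Dosing: one dose, 20 µM compound, 1% DMSO; Times: compound stimulation 90 min at 25 °C, detection 60 min; Measured by: luminescent beta-gal fragment complementation, chemiluminescent substrate; Read-out: APJ–arrestin association signal; Controls: DMSO vs Apelin-13 10 nM.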"}
{"smiles": "CCCc1nc(N2CCN(C)CC2)c2sc(=S)n(-c3ccccc3)c2n1", "activation": "-2.45%"}
{"smiles": "Cc1ccc(NS(=O)(=O)c2ccc(-c3ccc(=O)[nH]n3)o2)c(C)c1", "activation": "2.4%"}
{"smiles": "Cc1ccc2c(c1)NCC(C(=O)NC1CCC(C)CC1)O2", "note": "(stereo not given)", "activation": "-1.38%"}
{"smiles": "COc1cc2c(cc1OC)C(=O)NCC(C)(C)O2", "activation": "-0.328%"}
{"smiles": "COc1cccc(OC)c1CN(C)C(=O)c1cnccc1C(F)(F)F", "activation": "-2.03%"}
{"smiles": "Cc1nc(N2CCOCC2)nc2c1CCCC2", "activation": "0.237%"}
{"smiles": "O=C1NC(=Nc2ccc(Cl)cc2)SC1Cc1cccc(Cl)c1Cl", "note": "(stereo not given)", "activation": "-3.58%"}
{"smiles": "CN(CCc1ccccn1)C(=O)c1ccc(OC2CCN(Cc3ccccn3)CC2)cc1", "activation": "-8.78%"}
{"smiles": "COc1ccc(C/C(N)=N/OC(=O)c2ccco2)cc1OC", "activation": "6.23%"}
{"smiles": "O=S(=O)(N1CCCCC1)N1CCNCC1", "activation": "2.29%"}
{"smiles": "CN(CCC1CCOCC1)Cc1cn[nH]c1-c1ccc(-c2ccccc2)cc1", "activation": "-3.69%"}
{"smiles": "CN(C)/C=C(\\C#N)C(=O)c1cccnc1Oc1cccc(F)c1", "activation": "-4.09%"}
{"smiles": "CN1CCN(CC#CCC2(O)c3ccccc3-c3ccccc32)CC1", "activation": "-0.677%"}
{"smiles": "CC(=O)Nc1ccc(NC(=O)C(C)n2c3ccccc3c3nc(=O)cc(C)n32)cc1", "note": "(stereo not given)", "activation": "-3.18%"}
{"smiles": "CC(=O)NCC(=O)N1CCC(n2nccc2NC(=O)CCCc2ccccc2)CC1", "activation": "-2.51%"}
{"smiles": "CCCS(=O)(=O)N1CCN=C1SCc1cccc(F)c1", "activation": "2.13%"}
{"smiles": "CSc1nccc(NC(=O)c2ccc(C(C)(C)C)cc2)n1", "activation": "1.31%"}
{"smiles": "CCN1CCN(C(C(=O)NC2CCCC2)c2cc3c(cc2[N+](=O)[O-])OCO3)CC1", "note": "(stereo not given)", "activation": "9.21%"}
{"smiles": "Cc1ccsc1C(=O)OCC(=O)Nc1cccc(F)c1", "activation": "-4.87%"}
{"smiles": "CC(=O)N1CCCc2cc(S(=O)(=O)N3CCCC(C(=O)N4CCN(c5cccc(Cl)c5)CC4)C3)ccc21", "note": "(stereo not given)", "activation": "19.6% (active)"}
{"smiles": "CC(=O)c1ccc(OCC(O)CN2CCN(S(=O)(=O)c3cccc(Br)c3)CC2)cc1", "note": "(stereo not given)", "activation": "-1.5%"}
{"smiles": "Cc1nn(Cc2ccccc2)c(C)c1C(=O)NCCCN1CCCC1=O", "activation": "-4.22%"}
{"smiles": "COc1ccc(C)cc1NC(=O)c1cc(-c2ccccc2)nc2c1cnn2C(C)C", "activation": "-4.65%"}
{"smiles": "CCN1C(=O)c2cccc3c(N)ccc1c23", "activation": "24% (active)"}
{"smiles": "Cc1cc(NC(=O)Nc2ccccc2[N+](=O)[O-])no1", "activation": "-0.224%"}
{"smiles": "Cc1cc(C(=O)NCCc2ccc(Cl)cc2)c(C)o1", "activation": "7.66%"}
{"smiles": "CCOc1cc2[nH]c(=S)n(CCN3CCCCC3C)c(=O)c2cc1OCC", "note": "(stereo not given)", "activation": "7.97%"}
{"smiles": "CCN(CC)CCNc1nc(-c2ccc(OC(F)F)cc2)c(C)s1", "activation": "-1.98%"}
{"smiles": "CC(=O)c1ccccc1OCc1ccc(C(=O)c2ccccc2)cc1", "activation": "-3.74%"}
{"smiles": "CC[C@@]1(C(=O)OC)N[C@H](CN(C)C(C)=O)[C@@H]2C(=O)N(C)C(=O)[C@@H]21", "activation": "-1.38%"}
{"smiles": "O=[N+]([O-])c1cc(Cl)cc(/C=N/NC(=S)Nc2cc(S(=O)(=O)N3CCOCC3)ccc2Cl)c1O", "activation": "-5.98%"}
{"smiles": "COc1ccc(N(CCC#N)S(=O)(=O)c2ccc(Cl)cc2)cc1", "activation": "-5.53%"}
{"smiles": "O=C(Nc1ccc(Cl)cc1)c1cc2nc(C3CC3)cc(C(F)(F)F)n2n1", "activation": "-4.3%"}
{"smiles": "Cc1[nH]c(C)c(S(=O)(=O)N2CCN(c3cccc(C(F)(F)F)c3)CC2)c1C(=O)N1CCCC1", "activation": "0.662%"}
{"smiles": "CCCn1c(=S)[nH]c2ccc(C(F)(F)F)cc21", "activation": "0.385%"}
{"smiles": "COc1ccc(NC(=O)CC(NC(C)c2ccccc2)C(=O)O)cc1", "note": "(stereo not given)", "activation": "-1.25%"}
{"smiles": "Cn1c(CC(=O)Nc2ccc(F)cc2)nnc1SCC(=O)NC1CCCCC1", "activation": "-3.67%"}
{"smiles": "CCn1c(-c2cccnc2Cl)nc2cc(C)c(C)cc21", "activation": "-1.12%"}
{"smiles": "COCCCNC(=S)N(CCN(C)C)Cc1cc2cc3c(cc2[nH]c1=O)OCCO3", "activation": "-4.21%"}
{"smiles": "Cc1ccc2nc(-c3ccc(NC(=O)c4cccnc4)cc3)oc2c1", "activation": "14.6% (active)"}
{"smiles": "O=C(c1ccccc1)N1CCN(C(=O)c2cc3nc(-c4ccccc4)cc(C(F)(F)F)n3n2)CC1", "activation": "-0.488%"}
{"smiles": "CCOc1ccc(CN2CCN(Cc3ccon3)CC2CCO)cc1", "note": "(stereo not given)", "activation": "-0.588%"}
{"smiles": "Cc1c(Cl)c([N+](=O)[O-])nn1Cc1ccc(C(=O)N/N=C\\c2cc(Cl)ccc2O)o1", "activation": "1.67%"}
{"smiles": "COc1ccc(C(=O)ON=C2c3ccccc3-c3ccccc32)cc1OC", "activation": "-1.57%"}
{"smiles": "CCc1ccc2c(c1)cc(CN(C(=S)Nc1ccccc1Cl)C1CC1)c1nnnn12", "activation": "4.19%"}
{"smiles": "Cc1ccccc1-n1nnc2c(=O)oc3ccccc3c21", "activation": "10.2% (active)"}
{"smiles": "COCCn1nnnc1CN1CCC(NC(=O)Nc2cccc(OC)c2)CC1", "activation": "-0.645%"}
{"smiles": "CN1C(=O)c2ccccc2C(C(=O)NCCCN2CCCC2)C1c1c[nH]c2ccccc12", "note": "(stereo not given)", "activation": "-1.97%"}
{"smiles": "Cc1ccccc1NC(=O)CSc1nc2ccc(Nc3nc(N4CCOCC4)nc(N4CCOCC4)n3)cc2s1", "activation": "8.35%"}
{"smiles": "O=C(Nc1ccc(F)c([N+](=O)[O-])c1)C1CC(=O)N(Cc2ccccc2)C1", "note": "(stereo not given)", "activation": "-2.4%"}
{"smiles": "CC(=O)N1CCCc2cc(S(=O)(=O)N3CCCC(C(=O)NCc4ccc(Cl)cc4)C3)ccc21", "note": "(stereo not given)", "activation": "-0.0955%"}
{"smiles": "Cn1ccnc1-c1nnn(-c2ccc(F)cc2)n1", "activation": "-4.89%"}
{"smiles": "Cc1ccc(S(=O)(=O)NCc2nc3ccccc3c(=O)n2N)cc1", "activation": "-0.607%"}
{"smiles": "CN(C(=O)c1cccc(NC(=O)Cc2ccc([N+](=O)[O-])cc2)c1)C1CCC1", "activation": "0.477%"}
{"smiles": "CC1=NN(C(=O)CCc2ccccc2O)C(O)(C(F)(F)F)C1", "note": "(stereo not given)", "activation": "-2.46%"}
{"smiles": "CCOc1cc2[nH]c(=O)n(Cc3ccc(C(=O)NCCCN4CCCC4=O)cc3)c(=O)c2cc1OCC", "activation": "3.97%"}
{"smiles": "CCCCNC(=O)c1ccccc1NC(=O)C1=C(C)OCCS1", "activation": "0.515%"}
{"smiles": "CC1(C)NC(=O)N(CC(=O)N2CCN(S(=O)(=O)c3ccccc3F)CC2)C1=O", "activation": "-2.41%"}
{"smiles": "O=Cc1ccc(OCc2cn3ccccc3n2)cc1", "activation": "-1.42%"}
{"smiles": "NC(=O)CN1CCCC1c1ccc2c(c1)OCCO2", "note": "(stereo not given)", "activation": "0.777%"}
{"smiles": "O=Cc1c(NCCc2cccc(F)c2)c2ccccc2[nH]c1=O", "activation": "-3.46%"}
{"smiles": "COc1ccccc1N(CC(=O)NC1CCCC1)C(=O)C1(C)CC(=O)N=C2C=CC(C)=CN21", "note": "(stereo not given)", "activation": "-0.286%"}
{"smiles": "CN(c1ccccc1)S(=O)(=O)c1ccc(Cl)c(C(=O)OCC(=O)N2CCOCC2)c1", "activation": "-4.02%"}
{"smiles": "O=C(N/N=C/c1cccc(OCc2ccccc2)c1)c1ccc(Br)o1", "activation": "12%"}
{"smiles": "C=CCOc1ccc(C2/C(=C(\\O)c3c(C)[nH]c(C(=O)OC)c3C)C(=O)C(=O)N2CCN(C)C)cc1", "note": "(stereo not given)", "activation": "-0.14%"}
